Results pooled from the literature.
Each line is one published result; the experiments were not run side by side.
Target: Mitogen-activated protein kinase kinase kinase 8 (MAP3K8, Homo sapiens, UniProt P41279)

SMILES	test	conditions	measurement	value
CCOc1cc(-c2nncn2C)ccc1Nc1ncc2cc(C)nc(NCC(C)(C)C)c2n1	enzyme activity, inhibitor, FRET	1 µM	inhibition	< 15%
O=C(Nc1cnn(-c2csc(C(=O)NC3COC3)c2)c1)Nc1ccccc1Cl	enzyme activity, inhibitor	5 µM	remaining activity	92.7%
CCCS(=O)(=O)Nc1ccc(F)c(C(=O)c2c[nH]c3ncc(-c4ccc(Cl)cc4)cc23)c1F	enzyme activity, inhibitor	1 µM	inhibition	< 10%
COc1cc2ncnc(Nc3ccc(Oc4ccccc4)c(C)c3C)c2cc1OC	enzyme activity, inhibitor	1 µM	inhibition	-8%
O=C1NC(=O)c2cc(Nc3ccc(F)cc3)c(Nc3ccc(F)cc3)cc21	cell-free assay	0.5 µM	remaining signal	96.3%
CC/C(=N\NC(=O)NCc1cccc(O)c1)c1ccc(O)c(C)c1O	enzyme activity, inhibitor	0.1 µM	inhibition	-1.8%
CC(C)(O)[C@H]1CC[C@H](Nc2ccc3ncc(-c4cccc(C(F)(F)F)c4)n3n2)CC1	enzyme activity, inhibitor	1 µM	remaining activity	107%
CC(C)(C)c1nc2c(s1)c1nc(N)ncc1c1ccc(NS(=O)(=O)c3c(F)cccc3F)c(F)c12	enzyme activity, inhibitor, radiometric	1 µM	remaining activity	93%
N#CCCc1ccc2c(c1)-c1[nH]c3ccc([N+](=O)[O-])cc3c1CC(=O)N2	cell-free assay	0.5 µM	remaining signal	87.5%
COc1cc2ncnc(Nc3ccc(Oc4ccccc4)cc3C)c2cc1OC	enzyme activity, inhibitor	1 µM	inhibition	33%
CS(=O)(=O)Nc1cccc(-c2csc(NC(=O)CSc3nc4nccnc4c(=O)n3CCc3ccccc3)n2)c1	enzyme activity, inhibitor	10 µM	inhibition	4%
Cc1sc(C(=O)NC2COC2)cc1-n1cc(NC(=O)Nc2c(F)cccc2Cl)cn1	enzyme activity, inhibitor	10 µM	remaining activity	105%
CC(C)(C)c1nc(-c2cccc(NS(=O)(=O)c3c(F)cccc3F)c2F)c(-c2ccnc(N)n2)s1	enzyme activity, inhibitor, radiometric	1 µM	remaining activity	85%
O=C(CSc1nc2nccnc2c(=O)n1CCc1ccccc1)Nc1nccs1	enzyme activity, inhibitor	10 µM	inhibition	5%
